Most compounds without a hit are left out; they make up all but 1.9% or so of the library.
procasp7 counter – counter-screen: procaspase-7 (human) activation | P55210 | recombinant procaspase-7, Ac-DEVD-pNA absorbance 405 nm; D23A/D198A/D206A triple mutant, cannot self-cleave; scale: DMSO 0, 5 µM enzyme 100 | activation, % at 8.5 µM | 330,000 tested, 0.093% active | AID 463210;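 active means percent activation above the screen-wide mean plus 3 SD, cut at about 25% in these data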
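Detection: p-Nitroaniline absorbance at 405 nm, read at 0 and 120 min; system: Uncleavable procaspase-7 mutant enzyme; evaluation: % activation from two-timepoint absorbance difference, scaled to controls; times: 1 h enzyme–compound preincubation and 2 h substrate reaction, both 25 °C; buffer or medium: Zinc-free HEPES pH 7.4 with 300 mM NaCl, 0.01% Triton X-100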
GAA850 FXN act – activators of GAA850 frataxin (FXN) promoter; HEK293 lucGAA850 FXN promoter luciferase reporter, 24 h; percent of 10 µM SAHA response; activation, % at 6 µM; 360,000 tested, 0.56% active;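 active means activation above the average of all compounds screened plus 3 SD, cutoff fixed separately per campaign, cut at about 7.5% in these data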;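 further: 0% = DMSO wells and 100% = 10 µM SAHA wells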
Neddylation inh – blocks human cullin neddylation; 360,000 tested, 0.58% active; inhibition, % at 25 µM; TR-FRET cullin neddylation, biochemical; in the data active means inhibition above about 36%
Target sequence (P61081 whole entry, looked up): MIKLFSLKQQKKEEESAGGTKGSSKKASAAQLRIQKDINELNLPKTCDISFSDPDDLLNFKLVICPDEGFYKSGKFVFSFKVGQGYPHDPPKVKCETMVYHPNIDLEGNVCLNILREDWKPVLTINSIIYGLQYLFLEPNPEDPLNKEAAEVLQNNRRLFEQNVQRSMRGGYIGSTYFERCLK
Target sequence (Q13564 whole entry, looked up): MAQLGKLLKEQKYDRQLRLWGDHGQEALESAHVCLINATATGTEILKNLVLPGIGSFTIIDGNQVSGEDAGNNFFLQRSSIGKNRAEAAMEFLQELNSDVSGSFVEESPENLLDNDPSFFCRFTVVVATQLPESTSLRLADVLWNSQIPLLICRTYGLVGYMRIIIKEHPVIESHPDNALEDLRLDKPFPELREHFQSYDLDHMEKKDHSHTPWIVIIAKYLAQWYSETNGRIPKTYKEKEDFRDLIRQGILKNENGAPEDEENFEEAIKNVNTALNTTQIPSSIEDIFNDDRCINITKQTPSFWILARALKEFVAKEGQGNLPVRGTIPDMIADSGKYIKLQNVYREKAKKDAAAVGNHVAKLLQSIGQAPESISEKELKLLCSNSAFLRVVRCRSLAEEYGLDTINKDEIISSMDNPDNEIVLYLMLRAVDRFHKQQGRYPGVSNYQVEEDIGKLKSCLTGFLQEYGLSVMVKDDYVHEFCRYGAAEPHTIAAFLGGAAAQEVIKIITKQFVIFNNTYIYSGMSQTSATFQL
Calb FLC – affects C. albicans growth with fluconazole; growth inhibition, % (concentration not given with the values); 300,000 tested, 0.57% active; C. albicans CaCi-2 + fluconazole, Alamar Blue growth, 48 h;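 active means growth inhibition above about 58% in most replicates, limit read from the data, passing the limit was not always enough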;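 further: all wells also contain fluconazole at 8 µg/ml as a sub-toxic cotreatment; 0% = median of DMSO wells and 100% = median of geldanamycin control wells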
proCasp3 act – activators of human procaspase-3. P42574. recombinant procaspase-3 D3A, Ac-DEVD-pNA absorbance 405 nm. activation, % at 8.5 µM. 330,000 tested, 0.11% active. AID 463141;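 active means activation above the mean of all tested compounds plus 3 SD, cut at about 21% in these data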;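 further: 0% = DMSO alone and 100% = DMSO wells spiked with extra 5 µM PC-3 D3A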
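System: Procaspase-3 D3A mutant. Medium: Zinc-free 300 mM NaCl, 50 mM HEPES, 0.01% Triton X-100. Schedule: 1 h preincubation plus 2 h reaction at 25 °C. Measured by: 405 nm absorbance of p-nitroaniline, reads at 0 and 120 min. Read-out: percent activation relative to control range.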
HIF act – HIF pathway transcriptional activation; U2OS HRE-luciferase reporter, luminescence; normalized: DMSO 0%, desferrioxamine 100%; activation, % at 7.5 µM (by protocol); 300,000 tested, 0.32% active; AID 1910;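 active means mean activation of at least 10% of the iron chelator positive control signal, with at least half of replicates also reaching 10%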
Neddyl conf – confirmation of human cullin neddylation inhibitors; shares compounds with Neddylation inh; 1,800 tested, 13% active; TR-FRET cullin neddylation biochemical assay; calls only at 25 µM; in the data active means inhibition above about 40%;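 further: neddylation substrate is the cullin 1 ring ligase complex with SKP2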
* = called active by the depositor; i = inactive; . = not tested or not shown; + = active, no number.

SMILES	procasp7 counter	GAA850 FXN act	Neddylation inh	Calb FLC	proCasp3 act	HIF act	Neddyl conf
O=CC(O)C1OC(=O)C(O)C1O (stereo not drawn)	.	-0.3	4.5	.	.	.	.
COc1ccccc1N1CCN(C(=O)c2cc3c(s2)-c2ccccc2OC3)CC1	5.9	1.0	42.8*	0.8	3.6	-0.4	i
O=C(CN1CCCC1)N1CCCc2c1c(=O)oc1ccc(OCc3ccccc3)cc21	14.6	-3.2	49.8*	13.1	7.0	-0.3	.
O=C(O)c1ccc(-c2nc(-c3ccc(Cl)c(Cl)c3)cs2)cc1	0.9	3.3	-173.0	89.5*	16.6	0.2	.
N#CC1=C(N)Oc2c(ccc3cccnc23)C1c1cccnc1 (stereo not drawn)	9.9	-5.6	47.7*	104.3*	5.3	0.2	i
CCOC(=O)[C@]12CCCC=C1N(Cc1ccco1)C(=O)[C@H](CC(=O)NCCCCc1ccccc1)C2	.	.	-1.6	.	.	.	.
COCCOC(=O)C(C#N)c1nc2ccccc2nc1N1CCCC1 (stereo not drawn)	0.5	0.9	41.1*	-3.5	-5.7	-0.3	i
CC(=O)Nc1cccc(-c2csc(C(O)c3ccc(F)c(F)c3)n2)c1 (stereo not drawn)	.	0.2	-13.7	.	.	.	.
Cc1ccc(C(=O)N/C(=C\c2cccs2)c2nc3ccccc3[nH]2)cc1	-7.8	0.1	45.4*	-0.7	-6.5	0.1	.
CS(=O)(=O)N(CC(=O)N/N=C/c1cccc2c1OCCO2)c1ccccc1Br	11.2	-1.9	44.9*	-1.0	-2.6	-0.2	+
CCCCNC(=O)c1nc(C2CCN(S(=O)(=O)c3ccc(F)c(F)c3)CC2)oc1-c1ccccc1	.	.	13.0	.	.	.	.
O=C(c1nc2nc(-c3ccc(Cl)cc3)cc(C(F)(F)F)n2n1)N1CCOCC1	-7.2	0.2	41.2*	16.3	1.2	-0.2	i
CCOc1ccc(N/C=C/C(=O)c2ccc(OC)c(OC)c2)cc1	4.4	4.7	41.3*	-8.2	-1.4	-0.6	i
O=C(CCNC(=O)c1ccc([N+](=O)[O-])cc1)Nc1nccs1	2.9	-1.2	-27.5	-0.2	0.1	-0.3	.
CN(C(=O)c1cccc(NC(=O)Cc2cccc(NC(=O)C3CCN(C(=O)C4CCCCC4)CC3)c2)c1)C1CCC1	.	-0.7	-2.5	.	.	.	.
COc1ccc(C(=O)Cn2nc(CNc3ccc(Br)cc3)[n+]3c2CCCCC3)cc1	-7.9	2.5	7.5	0.5	-5.0	0.9	.
CS(=O)(=O)C1=NSC2=NC(=O)/C(=C\c3ccc(-c4ccccc4)o3)C(=N)N21	5.2	.	.	.	-9.9	.	.
O=c1[nH]cnc2sc3c(c12)CCN(Cc1ccccc1)C3	-9.2	-1.4	39.7*	14.5	-10.2	0.1	i
COCOCCn1cc(CN2CCS(=O)(=O)N(Cc3ccc(-c4ccc(OC)c(OC)c4)cc3)C(CC(C)C)C2=O)nn1 (stereo not drawn)	.	-1.9	1.1	.	.	.	.
CCCc1cc2c(=O)c(-c3ccccn3)c(C)oc2cc1O	-0.5	0.2	45.0*	9.4	4.3	0.3	i
COC(=O)c1ccc(C(=O)OC)c(NC(=O)/C=C/C(=O)O)c1	-2.7	1.9	44.2*	4.1	-6.8	-0.8	i
COC(=O)C1CCN(Cc2cn(-c3ccccc3)nc2-c2ccc3c(c2)OCO3)CC1	2.4	0.1	40.1*	-26.2	3.6	0.3	i
CCN1/C(=C/c2ccc3cccc(C)c3[n+]2CC)Sc2ccccc21	-6.3	-7.5	-452.1	106.3*	-10.2	3.2	.
COc1cc2c(cc1OC)C(c1ccccc1[N+](=O)[O-])N(C(C)=O)CC2 (stereo not drawn)	7.0	0.9	-6.5	0.6	5.4	-0.3	.
Cc1cc(C)cc(N(CC(=O)NC2CCCC2)C(=O)C2(C)CC(=O)N=C3C=CC=CN32)c1 (stereo not drawn)	16.8	-0.1	52.4*	-8.8	7.2	3.5	+
SMILES	procasp7 counter	GAA850 FXN act	Neddylation inh	Calb FLC	proCasp3 act	HIF act	Neddyl conf
CN(C)CCSc1nc(N)c2c3c(sc2n1)CN(C)CC3	0.8	0.2	38.7*	-6.8	-3.1	0.2	i
COc1ccc(C(CNC(=O)c2c(C)nn(Cc3ccc(C)cc3)c2Cl)N2CCOCC2)cc1 (stereo not drawn)	2.3	3.5	17.7	.	7.3	.	.
CCOC(=O)C1=CCN(S(=O)(=O)c2ccccc2Br)C1c1cccc(C)c1 (stereo not drawn)	.	.	-9.6	.	.	.	.
CCCSc1nc(N)c2c3c(sc2n1)CN(C)CC3	-6.2	0.7	28.2	-6.7	2.3	0.5	.
c1cncc(CNc2ncnc3ccc(-c4ccc5c(c4)OCO5)cc23)c1	7.5	0.7	28.1*	.	6.7	.	i
Cn1c(=O)c2c(nc(N/N=C/c3ccc(OC(=O)c4ccco4)cc3)n2Cc2ccccc2Cl)n(C)c1=O	0.9	-1.5	44.2*	-6.9	-1.8	0.0	i
CC1=CC(c2ccc(Cl)cc2)n2ncnc2N1 (stereo not drawn)	-2.3	1.1	39.3*	1.9	-3.1	1.4	i
CC(=O)Nc1cccc2c1C(=O)NC2=O	3.2	-0.6	46.4*	3.1	2.2	-0.2	+
CCCCN(CC)CCCNC(=O)c1cc2c(-c3ccc(OC)c(OC)c3)nn(C)c2s1	8.0	-0.4	53.2*	-9.2	3.5	0.8	i
c1ccc(N2CCN(c3cnc4ccccc4n3)CC2)cc1	-11.1	3.5	-4.7	2.1	-2.3	1.9	.
Cc1cccc(CNc2ncnc3ccc(-c4ccc5c(c4)OCCO5)cc23)c1	14.5	-1.4	38.1*	.	1.9	.	i
COc1cc(C2c3[nH]c4ccccc4c3CC3COC(=O)N32)cc(OC)c1O (stereo not drawn)	.	-0.4	-5.4	.	.	.	.
C[C@H](CO)N1C[C@H](C)[C@@H](CN(C)S(=O)(=O)c2cccs2)Oc2ccc(NC(=O)Nc3ccc4c(c3)OCO4)cc2C1=O	-9.1	-0.6	-19.0	.	-2.0	.	.
Cc1cccc(N2C(=O)N3[C@H](c4ccc(F)cc4)[C@@H]4C(=O)N(C5CCCCC5)C(=O)[C@@H]4[C@]3(Cc3ccc(Cl)cc3)C2=O)c1	-3.4	4.7	-21.5	16.8	0.5	-0.5	.
Nc1c(Cl)ncnc1Nc1ccc(C(=O)O)cc1	.	-1.1	10.0	.	.	.	.
Cc1ccc2nc(Cl)cc(=O)n2c1	.	0.4	43.5*	.	.	.	i
COC(=O)C1C(O)=C(C=NC2CCCCC2)C(=O)CC1(C)C (stereo not drawn)	-4.1	-0.5	1.6	-3.0	0.3	-0.6	.
CC(=O)Oc1ccc(/C(C)=N/N2CCN(Cc3ccc(C)cc3)CC2)cc1	2.5	0.3	2.2	0.2	1.2	-0.6	.
CCCc1c(C(=O)N/N=C/c2c(OC)ccc3ccccc23)nnn1-c1nonc1N	6.1	1.0	49.1*	.	2.9	-0.6	i
COCCCNc1nc2ccccc2nc1NS(=O)(=O)c1ccc(C)c(C)c1	-7.2	0.3	42.4*	18.6	-2.0	0.1	.
COc1ccccc1-c1sc2ccccc2c1-c1cnc(N2CCOCC2)nc1	.	.	-41.2	.	.	.	.
